{"source": "ChEMBL document CHEMBL4152367", "about": "“Discovery of a Potent Thiazolidine Free Fatty Acid Receptor 2 Agonist with Favorable Pharmacokinetic Properties” (J Med Chem, 2018)", "key": {"[1]": {"test": "Clearance in Balb/c mouse primary hepatocytes per million cells after 2 hrs by LC-MS/MS analysis", "assay_type": "ADME, cell-based, Hepatocyte", "settings": "read-out: CLH"}, "[2]": {"target": "T1, Peroxisome proliferator-activated receptor delta (Homo sapiens) (UniProt Q03181)", "T1 sequence (whole entry)": "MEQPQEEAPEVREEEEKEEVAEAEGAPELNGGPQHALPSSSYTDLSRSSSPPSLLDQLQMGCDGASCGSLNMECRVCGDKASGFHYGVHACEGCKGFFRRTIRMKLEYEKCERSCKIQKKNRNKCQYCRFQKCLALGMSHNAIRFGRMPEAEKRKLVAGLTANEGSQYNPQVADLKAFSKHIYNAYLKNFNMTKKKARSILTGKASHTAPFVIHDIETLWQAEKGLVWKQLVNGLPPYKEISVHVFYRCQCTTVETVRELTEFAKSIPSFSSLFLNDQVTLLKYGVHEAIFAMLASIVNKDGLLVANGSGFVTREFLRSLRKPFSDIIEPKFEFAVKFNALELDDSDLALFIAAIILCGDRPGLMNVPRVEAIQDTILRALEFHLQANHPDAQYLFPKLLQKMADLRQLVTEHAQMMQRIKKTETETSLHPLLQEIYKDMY", "test": "Antagonist activity at human PPARdelta expressed in Escherichia coli assessed as inhibition of GW0742-induced calcium flux at 10 uM by fluorimetry"}, "[3]": {"target": "T2, Oxysterols receptor LXR-alpha (Homo sapiens) (UniProt Q13133)", "T2 sequence (whole entry)": "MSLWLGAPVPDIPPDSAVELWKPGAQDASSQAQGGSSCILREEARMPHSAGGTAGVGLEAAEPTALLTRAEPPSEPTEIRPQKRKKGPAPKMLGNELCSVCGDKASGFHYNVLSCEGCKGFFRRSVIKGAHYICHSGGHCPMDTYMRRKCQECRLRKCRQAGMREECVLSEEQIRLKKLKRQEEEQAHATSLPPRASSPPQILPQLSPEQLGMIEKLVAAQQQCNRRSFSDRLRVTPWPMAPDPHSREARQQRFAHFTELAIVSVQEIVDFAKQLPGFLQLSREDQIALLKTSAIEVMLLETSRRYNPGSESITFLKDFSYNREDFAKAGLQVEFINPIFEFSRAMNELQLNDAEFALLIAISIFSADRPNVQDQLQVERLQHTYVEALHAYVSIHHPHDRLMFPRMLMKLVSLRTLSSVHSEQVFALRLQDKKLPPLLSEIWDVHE", "test": "Antagonist activity at human LXRalpha expressed in Escherichia coli assessed as inhibition of T0901317-induced calcium flux at 10 uM by fluorimetry"}, "[4]": {"test": "AUC (0 to infinity) in Balb/c mouse at 5 mg/kg, iv by HPLC-MS/MS analysis", "assay_type": "ADME, organism-based", "set-up": "dose 5 mg/kg, time infinity, route intravenous", "settings": "in vivo", "how_it_was_run": "(§1)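 Balb/c mice dosed at 5 mg/kg iv or 10 mg/kg po. Plasma concentrations over time used to derive t1/2, AUC0–∞, Vd and total clearance (iv), and tmax, Cmax, AUC0–∞ and oral bioavailability (po).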"}, "[5]": {"target": "T3, Peroxisome proliferator-activated receptor alpha (Homo sapiens) (UniProt Q07869)", "T3 sequence (whole entry)": "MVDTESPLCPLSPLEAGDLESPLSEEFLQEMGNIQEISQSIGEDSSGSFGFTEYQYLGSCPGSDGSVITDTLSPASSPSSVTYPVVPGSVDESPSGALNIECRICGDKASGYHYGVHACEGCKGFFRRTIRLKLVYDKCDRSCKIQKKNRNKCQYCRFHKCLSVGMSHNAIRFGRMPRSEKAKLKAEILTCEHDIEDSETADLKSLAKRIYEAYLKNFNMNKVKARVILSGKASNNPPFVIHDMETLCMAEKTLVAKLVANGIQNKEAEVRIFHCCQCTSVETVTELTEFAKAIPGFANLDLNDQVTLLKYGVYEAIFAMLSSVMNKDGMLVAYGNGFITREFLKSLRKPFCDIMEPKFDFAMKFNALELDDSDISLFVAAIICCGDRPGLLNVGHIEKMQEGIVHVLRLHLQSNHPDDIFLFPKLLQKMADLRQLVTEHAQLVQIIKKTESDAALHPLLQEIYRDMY", "test": "Agonist activity at human PPARalpha expressed in Escherichia coli assessed as induction of calcium flux at 10 uM by fluorimetry"}, "[6]": {"test": "Half life in Balb/c mouse at 5 mg/kg, ip by HPLC-MS/MS analysis", "assay_type": "ADME, organism-based", "settings": "in vivo"}, "[7]": {"target": "T2, Oxysterols receptor LXR-alpha (Homo sapiens)", "test": "Agonist activity at human LXRalpha expressed in Escherichia coli assessed as induction of calcium flux at 10 uM by fluorimetry"}, "[8]": {"test": "Octanol/PBS buffer partition co-efficient, log D of the compound at pH 7.4 after 24 hrs by HPLC analysis", "assay_type": "physicochemical"}, "[9]": {"test": "Chemical stability of the compound in PBS buffer at 37 degC after 3 weeks", "assay_type": "physicochemical", "settings": "read-out: Stability", "how_it_was_run": "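Chemical stability: 50 µM compound (diluted from 10 mM DMSO stock) in 10 mM phosphate buffer, pH 7.4, shaken at 37 °C; sampled at intervals over 3 weeks. Remaining compound by HPLC peak area relative to the 0 time point; duplicate runs, each injected twice.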"}, "[10]": {"target": "T4, Free fatty acid receptor 3 (Homo sapiens) (UniProt O14843)", "T4 sequence (whole entry)": "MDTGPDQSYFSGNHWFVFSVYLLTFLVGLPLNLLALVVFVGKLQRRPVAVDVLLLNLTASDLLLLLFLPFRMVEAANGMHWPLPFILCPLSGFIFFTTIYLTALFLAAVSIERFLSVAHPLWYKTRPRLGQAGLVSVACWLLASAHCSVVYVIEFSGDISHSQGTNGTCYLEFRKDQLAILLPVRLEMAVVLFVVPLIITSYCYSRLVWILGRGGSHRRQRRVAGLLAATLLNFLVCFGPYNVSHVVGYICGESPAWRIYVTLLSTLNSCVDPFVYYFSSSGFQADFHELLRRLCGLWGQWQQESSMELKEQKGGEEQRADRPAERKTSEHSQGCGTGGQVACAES", "test": "Agonist activity at FFA3R (unknown origin) up to 100 uM", "assay_type": "functional"}, "[11]": {"test": "Aqueous solubility of the compound in PBS buffer at pH 7.4 after 24 hrs by HPLC analysis", "assay_type": "physicochemical"}, "[12]": {"test": "Cmax in Balb/c mouse at 10 mg/kg, po by HPLC-MS/MS analysis", "assay_type": "ADME, organism-based", "set-up": "dose 10 mg/kg, route oral", "settings": "in vivo", "how_it_was_run": "as §1"}, "[13]": {"test": "Chemical stability of the compound in FaSSGF after 2 hrs", "assay_type": "ADME, physicochemical", "settings": "read-out: Stability", "how_it_was_run": "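Simulated-fluid stability: 50 µM compound in FaSSIF or FaSSGF (from 10 mM DMSO stock), shaken at 37 °C for 0 and 120 min. Quenched with acetonitrile containing 0.5% HCOOH, centrifuged, supernatant by HPLC. Stability from peak area relative to the 0 min sample; duplicates, mean reported.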"}, "[14]": {"target": "T1, Peroxisome proliferator-activated receptor delta (Homo sapiens)", "test": "Agonist activity at human PPARdelta expressed in Escherichia coli assessed as induction of calcium flux at 10 uM by fluorimetry"}, "[15]": {"test": "Total clearance in Balb/c mouse at 5 mg/kg, iv by HPLC-MS/MS analysis", "assay_type": "ADME, organism-based", "settings": "in vivo", "how_it_was_run": "as §1"}, "[16]": {"test": "Metabolic stability in Balb/c mouse primary hepatocytes assessed as compound recovery after 2 hrs by LC-MS/MS analysis", "assay_type": "ADME, cell-based, Hepatocyte", "settings": "read-out: Drug recovery"}, "[17]": {"target": "T3, Peroxisome proliferator-activated receptor alpha (Homo sapiens)", "test": "Antagonist activity at human PPARalpha expressed in Escherichia coli assessed as inhibition of […]-induced calcium flux at 10 uM by alpha screen assay"}}, "note": "Activity calls are given as the source filed them. The calls are words filed in the database; no cut-off is given here."}
{"smiles": "Cc1noc(C)c1-c1ccc(C(=O)N2[C@@H](c3ccccc3Cl)SC[C@H]2C(=O)O)cc1", "values": [{"measurement": "hepatocyte CLint", "setting": "[1]", "result": "< 8", "unit": "µL/min/1e6 cells"}, {"measurement": "inhibition", "setting": "[2]", "result": "inactive"}, {"measurement": "inhibition", "setting": "[3]", "result": "inactive"}, {"measurement": "AUC(0-inf)", "setting": "[4]", "result": 4100, "unit": "ng·h/mL"}, {"measurement": "Activity", "setting": "[5]", "result": "inactive"}, {"measurement": "half-life", "setting": "[6]", "result": 1.37, "unit": "h"}, {"measurement": "Activity", "setting": "[7]", "result": "inactive"}, {"measurement": "logD at 24 h", "setting": "[8]", "result": 0.94}, {"measurement": "remaining at […]", "setting": "[9]", "result": 97.6, "unit": "%"}, {"measurement": "Activity", "setting": "[10]", "result": "inactive"}, {"measurement": "solubility at 24 h", "setting": "[11]", "result": 182, "unit": "µM"}, {"measurement": "Cmax", "setting": "[12]", "result": 2880, "unit": "ng/mL"}, {"measurement": "remaining at 2 h", "setting": "[13]", "result": 100, "unit": "%"}, {"measurement": "Activity", "setting": "[14]", "result": "inactive"}, {"measurement": "clearance", "setting": "[15]", "result": 20.3, "unit": "mL/min/kg"}, {"measurement": "remaining at 2 h", "setting": "[16]", "result": 72, "unit": "%"}, {"measurement": "inhibition", "setting": "[17]", "result": "inactive"}]}
